ChEMBL document CHEMBL1139083, “Discovery of 2-iminobenzimidazoles as a new class of trypanothione reductase inhibitor by high-throughput screening” (Bioorg Med Chem Lett, 2007)

Assays:
[1] = Inhibition of Trypanosoma brucei rhodesiense trypanothione reductase
In short: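 Automated photometric TR assay adapted to 384-well format. The rate of TNB formation was followed continuously at 412 nm for 15 min at room temperature.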

[2] = tested on: Trypanosoma brucei rhodesiense; experiment: Inhibition of Trypanosoma brucei rhodesiense trypanothione reductase at 25 uM
[3] = tested on: Trypanosoma brucei rhodesiense; experiment: Trypanocidal activity against Trypanosoma brucei rhodesiense; format: functional, organism-based
HT-29 = experiment: Cytotoxicity against human HT29 cells; format: functional, cell-based
[4] = target: T1, Glutathione reductase, mitochondrial (Homo sapiens, UniProt P00390); experiment: Inhibition of human glutathione reductase
T1 sequence (P00390 whole entry): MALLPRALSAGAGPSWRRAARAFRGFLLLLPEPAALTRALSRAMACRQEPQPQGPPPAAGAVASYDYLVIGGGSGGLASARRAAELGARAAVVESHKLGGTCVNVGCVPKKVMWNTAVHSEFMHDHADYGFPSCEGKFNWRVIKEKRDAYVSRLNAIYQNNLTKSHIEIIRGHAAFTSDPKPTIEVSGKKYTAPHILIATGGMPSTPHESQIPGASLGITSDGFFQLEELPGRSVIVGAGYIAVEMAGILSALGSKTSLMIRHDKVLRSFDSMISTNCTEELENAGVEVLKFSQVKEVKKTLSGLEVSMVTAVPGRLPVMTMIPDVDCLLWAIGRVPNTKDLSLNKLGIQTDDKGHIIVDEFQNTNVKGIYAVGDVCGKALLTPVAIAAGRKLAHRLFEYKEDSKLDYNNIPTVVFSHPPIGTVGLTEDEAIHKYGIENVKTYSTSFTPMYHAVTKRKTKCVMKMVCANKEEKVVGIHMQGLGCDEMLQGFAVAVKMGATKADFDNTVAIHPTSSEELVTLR
In short: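 GR assay adapted from the TR screening protocol, using higher enzyme and G[S]₂ levels because of the higher K_m. The rate of TNB formation was recorded continuously at 412 nm over 15 min at room temperature.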

| SMILES | IC50 [1] | further results |
| --- | --- | --- |
| N=c1n(CCCOc2ccccc2)c2ccccc2n1CCN1CCCCC1 | 7 µM |  |
| N=c1n(Cc2ccccc2)c2ccccc2n1CC(O)c1ccc(Cl)cc1 (stereo unspecified) | > 100 µM | inhibition [2]: 32% |
| N=c1n(CCN2CCOCC2)c2ccccc2n1CC(O)COc1ccccc1 (stereo unspecified) | > 100 µM |  |
| N=c1n(CCN2CCCCC2)c2ccccc2n1CC(O)COc1ccccc1 (stereo unspecified) | 5 µM |  |
| CCN(CC)CCn1c(=N)n(CC(O)c2ccc(Cl)c(Cl)c2)c2ccccc21 (stereo unspecified) | 9 µM |  |
| N=c1n(CCN2CCCCC2)c2ccccc2n1CC(O)COc1ccc(Cl)cc1Cl (stereo unspecified) | 5 µM |  |
| CCN(CC)CCn1c(=N)n(CC(=O)c2ccc(Cl)c(Cl)c2)c2ccccc21 | 10 µM |  |
| CCN(CC)CCn1c(=N)n(CC(O)c2ccc(C)cc2)c2ccccc21 (stereo unspecified) | 19 µM |  |
| N=c1n(CCOc2ccccc2)c2ccccc2n1CCN1CCCCC1 | 4 µM |  |
| N=c1n(CCN2CCCCC2)c2ccccc2n1CC(O)c1ccc(Cl)c(Cl)c1 (stereo unspecified) | 4 µM | Ki [1]: 3.6 µM; IC50 [3]: 0.2 µM; IC50 (HT-29): 9 µM; IC50 [4]: > 100 µM |
| Cc1ccc(C(O)Cn2c(=N)n(CCN(C)C)c3ccccc32)cc1 (stereo unspecified) | 29 µM |  |
| Cc1ccc(OCC(O)Cn2c(=N)n(CCN3CCCCC3)c3ccccc32)cc1 (stereo unspecified) | 9 µM |  |
| CC(C)(C)C(O)Cn1c(=N)n(CCN2CCCCC2)c2ccccc21 (stereo unspecified) | > 100 µM | inhibition [2]: 66% |
| Cc1ccc(C(O)Cn2c(=N)n(CCN3CCCCC3)c3ccccc32)cc1 (stereo unspecified) | 16 µM |  |
| CCCCn1c(=N)n(CC(O)c2ccc(Br)cc2)c2ccccc21 (stereo unspecified) | > 100 µM | inhibition [2]: 42% |
| CCn1c(=N)n(CCOCCOCCn2c(=N)n(CC)c3ccccc32)c2ccccc21 | > 100 µM |  |

| SMILES | IC50 [1] | further results |
| --- | --- | --- |
| CN1CCCC(n2c(=N)n(CCOc3ccccc3)c3ccccc32)C1 (stereo unspecified) | > 100 µM |  |
| c1ccc(OCCNc2ccccc2NCCN2CCCCC2)cc1 | > 100 µM |  |
| C=CCn1c(=N)n(CCN(CC)CC)c2ccccc21 | > 100 µM | inhibition [2]: 31% |
| CCN(CC)CCn1c(=N)n(CC(=O)c2ccc(C)cc2)c2ccccc21 | 7 µM | inhibition [2]: 91% |
| CCN(CC)CCn1c(=N)n(CCOc2ccccc2)c2ccccc21 | 8 µM |  |
| Cc1ccc(OCC(O)Cn2c(=N)n(CCN3CCOCC3)c3ccccc32)cc1 (stereo unspecified) | > 100 µM |  |
| Cc1ccc(C(O)Cn2c(=N)n(CCCN(C)C)c3ccccc32)cc1 (stereo unspecified) | 35 µM |  |
| COc1ccc(C(O)Cn2c(=N)n(CCN3CCCCC3)c3ccccc32)cc1 (stereo unspecified) | 24 µM | inhibition [2]: 85% |
| CN(C)CCn1c(=N)n(CC(O)c2ccc(Cl)c(Cl)c2)c2ccccc21 (stereo unspecified) | 10 µM | inhibition [2]: 92%; Ki [1]: 5.4 µM; IC50 [3]: 0.6 µM; IC50 (HT-29): 46 µM; IC50 [4]: > 100 µM |
| CCN(CC)CCn1c(=N)n(CC(=O)c2ccc(-c3ccccc3)cc2)c2ccccc21 | 25 µM |  |
| N=c1n(CCOCCOCCn2c(=N)n(Cc3ccccc3)c3ccccc32)c2ccccc2n1Cc1ccccc1 | 4 µM | Ki [1]: 1.9 µM; IC50 [3]: 1.3 µM; IC50 (HT-29): 144 µM; IC50 [4]: > 100 µM |
| CC(=O)/N=c1/n(CCOc2ccccc2)c2ccccc2n1CCN1CCCCC1 | > 100 µM |  |
| CCN(CC)CCn1c(=N)n(CCN(CC)CC)c2ccccc21 | 59 µM |  |
| N=c1n(CCCCCOc2ccccc2)c2ccccc2n1CCN1CCCCC1 | 8 µM |  |
| C=CCn1c(=N)n(CC(O)c2ccc(OCC)cc2)c2ccccc21 (stereo unspecified) | > 100 µM | inhibition [2]: 6% |
